Data published in ChEMBL document CHEMBL1128183, “Hypoxia-selective agents derived from 2-quinoxalinecarbonitrile 1,4-di-N-oxides. 2” (1995).

How the values were obtained:
V79 = test: Concentration giving 1% of control V79 cells survival in hypoxia; type: functional, Cricetulus griseus
How it was run: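 V79 Chinese hamster lung fibroblasts, trypsinized from exponential monolayers into suspension (2 × 10^4 cells/mL, EMEM + 10% FBS + 10 mM HEPES), gassed with nitrogen 30 min before and throughout 2 h drug exposure; duplicate flasks per dose. Cells replated, colonies (>64 cells) counted after 7 days at 37 °C; dose-response curve gives micromolar dose for 1% of control survival.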

[1] = Hypoxia cytotoxicity ratio (HCR), calculated by dividing the dose in air by the dose in hypoxia giving 1% control cell survival.; type: functional
How it was run: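 Suspension cultures of V79 cells gassed continuously with pure air or nitrogen (30 min pre-gassing, then 2 h exposure), two flasks per dose, DMSO and nitracrine 0.06 μM controls. Clonogenic survival from plating efficiency relative to control after 7-day colony growth; ratio = air dose over hypoxic dose each giving 1% control survival, from dose-response curves.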

Compound | Potency (V79) [nM] | HCR [1]
N#Cc1c(N)[n+]([O-])c2ccc(Cl)cc2[n+]1[O-] | 9000 | 150
N#Cc1c(NCCCN2CCOCC2)[n+]([O-])c2cc(Cl)ccc2[n+]1[O-] | 800 | >125
CCN(CC)CCNc1c(C#N)[n+]([O-])c2ccccc2[n+]1[O-] | 900 | 120
COc1ccc2c(c1)[n+]([O-])c(C#N)c(NCCCN(C)C)[n+]2[O-] | 2000 | 200
CN(CCCNc1c(C#N)[n+]([O-])c2cc(Cl)ccc2[n+]1[O-])CCCNc1c(C#N)[n+]([O-])c2cc(Cl)ccc2[n+]1[O-] | 700 | 10
N#Cc1c(NCCCn2ccnc2)[n+]([O-])c2ccc(Cl)cc2[n+]1[O-] | 2000 | >50
N#Cc1c[n+]([O-])c2ccccc2[n+]1[O-] | 5000 | >100
Cc1ccc2c(c1)[n+]([O-])c(C#N)c(NCCCN(C)C)[n+]2[O-] | 1000 | 300
CN(C)CCCNc1c(C#N)[n+]([O-])c2cc(F)ccc2[n+]1[O-] | 600 | 170
CN(C)CCCNc1c(C#N)[n+]([O-])c2cc(Cl)ccc2[n+]1[O-] | 400 | 250
N#Cc1c[n+]([O-])c2ccc(Cl)cc2[n+]1[O-] | 3000 | 30
Cc1c(C#N)[n+]([O-])c2ccccc2[n+]1[O-] | 10000 | 15
N#Cc1c[n+]([O-])c2ccc(F)cc2[n+]1[O-] | 2000 | >50
N#Cc1c(N)[n+]([O-])c2ccc(-c3ccc([N+](=O)[O-])cc3)cc2[n+]1[O-] | 4000 | 15
N#Cc1c[n+]([O-])c2cc(F)c(F)cc2[n+]1[O-] | 300 | 5
CN(C)CCCNc1c(C#N)[n+]([O-])c2ccccc2[n+]1[O-] | 1000 | 300
COc1cc2c(cc1Cl)[n+]([O-])cc(C#N)[n+]2[O-] | 400 | >50
COc1ccc2c(c1)[n+]([O-])c(C#N)c[n+]2[O-] | 5000 | >200
CCN(CC)CCNc1c(C#N)[n+]([O-])c2cc(Cl)ccc2[n+]1[O-] | 500 | 40
CN(C)CCNc1c(C#N)[n+]([O-])c2cc(Cl)ccc2[n+]1[O-] | 300 | 100

Compound | Potency (V79) [nM] | HCR [1]
CCN(CC)CCNc1c(C#N)[n+]([O-])c2cc(C)ccc2[n+]1[O-] | 3000 | 100
N#Cc1c[n+]([O-])c2ccc(-c3ccc([N+](=O)[O-])cc3)cc2[n+]1[O-] | 200 | 200
N#Cc1c[n+]([O-])c2ccc(C(F)(F)F)cc2[n+]1[O-] | 6000 | 80
Cc1cc2c(cc1C)[n+]([O-])c(C#N)c[n+]2[O-] | 14000 | >7
N#Cc1c(NCCCN2CCOCC2)[n+]([O-])c2ccc(Cl)cc2[n+]1[O-] | 2000 | 300
N#Cc1c(NCCO)[n+]([O-])c2ccc(Cl)cc2[n+]1[O-] | 4000 | 75
N#Cc1c(N)[n+]([O-])c2cc(F)c(F)cc2[n+]1[O-] | 1000 | <10
N#Cc1c(N)[n+]([O-])c2ccccc2[n+]1[O-] | 30000 | 80
N#Cc1c(N)[n+]([O-])c2ccc(C(F)(F)F)cc2[n+]1[O-] | 7000 | 75
CN(C)CCCNc1c(C#N)[n+]([O-])c2cc(C(F)(F)F)ccc2[n+]1[O-] | 300 | 340
N#Cc1c(N)[n+]([O-])c2ccc(F)cc2[n+]1[O-] | 15000 | 100
COc1ccc2c(c1)[n+]([O-])c(C#N)c(N)[n+]2[O-] | 30000 | >10
CCN(CC)CCNc1c(C#N)[n+]([O-])c2cc(OC)ccc2[n+]1[O-] | 1000 | 100
N#Cc1c[n+]([O-])c2cc(Cl)c(Cl)cc2[n+]1[O-] | 700 | 10
COc1cc2c(cc1Cl)[n+]([O-])c(N)c(C#N)[n+]2[O-] | 10000 | <10
CCN(CC)CCNc1c(C#N)[n+]([O-])c2cc(F)ccc2[n+]1[O-] | 400 | 75
CCN(CC)CCNc1c(C#N)[n+]([O-])c2cc(C(F)(F)F)ccc2[n+]1[O-] | 600 | 50
Cc1ccc2c(c1)[n+]([O-])c(C#N)c[n+]2[O-] | 6000 | 200
N#Cc1c(N)[n+]([O-])c2cc(Cl)c(Cl)cc2[n+]1[O-] | 1000 | 80
Nc1n[n+]([O-])c2ccccc2[n+]1[O-] [TIRAPAZAMINE] | 30000 | 75
